# Assay outcomes as filed in PubChem.
# G6PDH counter: counter-screen for G6PDH assay hits: L. mesenteroides G6PDH inhibition | Purified L. mesenteroides G6PDH, diaphorase/resazurin coupled fluorescence, 45 min | AID 1020 | hit rate 0.12% among 200,000 | inhibition, % at 5 µM; in the data active = inhibition above about 50%
# PfGluPho inh: PfG6PD (Plasmodium falciparum) enzyme inhibition; PfGluPho enzyme, NADPH resazurin-diaphorase fluorescence; inhibition, % at 20 µM; hit rate 0.78% among 350,000; AID 504690;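 active = inhibition reaching at least a set limit at 20 µM in the primary screen, cut at about 59% in these data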;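 also: 0% = DMSO wells with substrate and 100% = DMSO wells lacking glucose-6-phosphate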
# Diaph act CS: diaphorase activation or chemical reduction counter-screen; hit rate 0.005% among 190,000; AID 1229; Diaphorase/resazurin coupled assay, resorufin fluorescence, 16 min; stronger effect = higher value; 1 = vehicle wells, 0 = NADH-free wells; activation factor at 20 µM;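 active = diaphorase activity raised at least twofold by the compound at 20 µM; inactive = activation factor below 2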
#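 Material: purified diaphorase enzyme from Clostridium kluyveri / Medium: HEPES pH 7.4 buffer with MgCl2 and Tween 20 / Schedule: enzyme reaction of 16 min at room temperature / Measured by: resorufin fluorescence, excitation 544 nm, emission 590 nm / Evaluation: rise in resorufin formation, marking diaphorase activation or chemical reduction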
# HKDC1 inhibitor: HKDC1 (human) hexokinase inhibition. AID 493160. hit rate 0.16% among 340,000. Q2TB90. inhibition, % at 20 µM. recombinant HKDC1, G6PDH/diaphorase resazurin coupled fluorescence;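 active = inhibition above about 35% when tested at 20 µM, limit read from the data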;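 also: plate controls were DMSO wells with enzyme for no effect and DMSO wells lacking enzyme for full effect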
# Target sequence (Q2TB90 whole entry, looked up): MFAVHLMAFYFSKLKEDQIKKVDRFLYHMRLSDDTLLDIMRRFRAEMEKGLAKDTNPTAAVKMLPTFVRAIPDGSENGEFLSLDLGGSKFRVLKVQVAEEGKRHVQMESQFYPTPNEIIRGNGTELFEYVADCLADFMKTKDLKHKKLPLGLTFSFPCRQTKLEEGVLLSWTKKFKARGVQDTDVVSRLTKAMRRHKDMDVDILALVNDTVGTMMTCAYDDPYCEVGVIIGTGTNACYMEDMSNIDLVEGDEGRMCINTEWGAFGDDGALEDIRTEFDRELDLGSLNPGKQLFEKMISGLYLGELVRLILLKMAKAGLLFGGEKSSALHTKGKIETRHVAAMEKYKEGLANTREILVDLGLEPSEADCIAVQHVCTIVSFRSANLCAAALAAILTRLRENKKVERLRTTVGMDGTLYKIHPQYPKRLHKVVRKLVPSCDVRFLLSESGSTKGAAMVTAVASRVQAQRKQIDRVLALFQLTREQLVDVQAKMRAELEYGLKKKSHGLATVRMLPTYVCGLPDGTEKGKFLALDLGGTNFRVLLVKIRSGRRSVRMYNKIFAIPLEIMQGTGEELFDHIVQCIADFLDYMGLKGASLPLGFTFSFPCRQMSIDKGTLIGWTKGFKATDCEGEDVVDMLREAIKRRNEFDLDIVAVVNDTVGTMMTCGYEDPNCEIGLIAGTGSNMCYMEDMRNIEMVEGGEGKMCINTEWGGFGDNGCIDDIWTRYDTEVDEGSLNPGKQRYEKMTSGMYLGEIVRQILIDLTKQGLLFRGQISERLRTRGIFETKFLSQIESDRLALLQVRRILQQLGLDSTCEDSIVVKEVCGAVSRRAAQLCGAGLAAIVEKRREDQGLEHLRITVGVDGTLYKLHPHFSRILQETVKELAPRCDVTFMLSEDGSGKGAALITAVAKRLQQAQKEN
#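 Test system: Recombinant HKDC1 (HK5) hexokinase enzyme, produced in-house | Input: HKDC1 at 5 µg/mL | Buffer or medium: Tris pH 8.0 buffer with MgCl2, Tween-20, BSA, BME | Schedule: 90 min reaction incubation at room temperature, dark | Technique: Resazurin-to-resorufin fluorescence via G6PDH and diaphorase coupling, 525/613 nm | Controls: DMSO wells with and without enzyme mix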
# Diaphorase inh: diaphorase inhibition or chemical oxidation counter-screen | diaphorase resazurin-to-resorufin fluorescence, NADH, 16 min; bacterial (C. kluyveri) enzyme, not human | inhibition, % at 20 µM | hit rate 0.69% among 190,000;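 active = primary screen inhibition at 20 µM above a set limit, cut at about 50% in these data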;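 also: plate controls were DMSO with full reaction for no effect and wells lacking NADH for full effect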
#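 Test system: bacterial diaphorase enzyme (C. kluyveri); Quantity: 0.14 U/mL diaphorase, enzyme working solution; Times: reaction incubation of 16 min at room temperature; Measured by: fluorescence of resorufin formed from resazurin, Ex 544/Em 590 nm; Benchmarks: positive control minus NADH, DMSO neutral control.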
# Tb hexokinase: T. brucei hexokinase 1 inhibition | recombinant TbHK1, G6PDH-coupled NADH A340 | inhibition, % at 10 µM | hit rate 0.11% among 220,000;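 active = inhibition of 50% or more in the single-dose primary screen; inactive = inhibition below 50%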
# Numbers without * were called inactive; nt = no result shown. Compounds with a hit are over-represented: about 1.3% of the library has one in this group of screens.
SMILES,G6PDH counter,PfGluPho inh,Diaph act CS,HKDC1 inhibitor,Diaphorase inh,Tb hexokinase
O=C(/C=C/c1ccc(Cl)cc1Cl)N1CCN(c2ccccc2[N+](=O)[O-])CC1,8.3,31.4,0.8,-6.1,19.3,6.8
COc1cccc(C2CC(=O)NC(SC)=C2C#N)c1 (stereo not given),-3.9,-25.7,0.8,10.9,19.9,-0.5
CCOP(=O)(OCC)c1nc(/C=C/c2ccccc2)oc1NCc1ccccc1,6.1,19.6,0.5,0.5,54.1*,-40.2
CCOC(=O)Cc1csc(NC(=O)CSc2nc(=O)[nH]c3c2CCC3)n1,nt,-4.6,nt,-3.6,nt,nt
CCCCNc1nc(=S)n(-c2ccccc2)c(C)c1C(C)=O,1.5,-21.1,0.3,9.2,71.4*,-15.0
O=C(CCN1C(=O)C2C3C=CC(C4CC34)C2C1=O)Oc1cccc2cccnc12 (stereo not given),52.8*,-12.9,0.8,5.8,24.1,-2.7
O=C(Nc1ccc2nc(-c3ccccn3)c(-c3ccccn3)nc2c1)N1CCOCC1,25.3,6.4,0.4,13.2,58.0*,-14.0
O=C1CCC[C@@H]2[C@H](Cc3ccccc3)[C@@H](O)C[C@@H]3CCN1[C@@H]32,nt,-7.0,nt,-7.4,nt,nt
Cc1ccc(CNC(=O)c2ccc(NS(=O)(=O)c3cccs3)cc2)cc1,nt,-18.3,nt,-6.5,nt,nt
CC(C)n1c(O)c(N=NC(=O)CNC(=O)CCc2ccccc2)c2ccccc21,nt,6.2,nt,0.4,nt,-24.7
CCOC(=O)c1ccc2c(c1)C1C=CCC1C(C(=O)O)N2 (stereo not given),0.4,nt,0.4,nt,61.7*,14.7
CSc1nc(O)c(/C=C2\C=Nc3ccccc32)[nH]1,9.0,13.4,0.8,-3.0,21.2,-2.4
CC1CCCC(NC(=O)CN(C)CC(=O)Nc2ccc(F)cc2)C1C (stereo not given),nt,-8.3,nt,-6.4,nt,nt
Nc1c(C(=O)NC2CC2)sc2nc3c(c(-c4ccco4)c12)CC/C3=C/c1ccco1,13.3,35.9,0.1,27.9,87.4*,-9.6
CCC1=C/C(=C/c2sc3ccccc3[n+]2CC)CC(C)(C)C1,-3.4,60.6*,0.8,1.8,17.0,-13.9
COc1ccccc1N1CCN(C(=O)C(C)CS(=O)(=O)c2ccc3c(c2)NC(=O)CS3)CC1 (stereo not given),nt,-9.7,nt,-3.0,nt,nt
COc1ccccc1/C=C/C=N/n1c(-c2ccncc2)n[nH]c1=S,5.1,10.4,0.3,11.2,65.4*,-5.6
CC(Cl)C(=O)c1ccc2c(c1)CCN2C(=O)C1CC1 (stereo not given),6.0,-7.4,0.4,-3.4,61.6*,-14.8
[O-]/[N+](=C/c1ccco1)c1ccccc1,nt,17.9,nt,-2.4,nt,nt
Oc1ccc(/C=N/n2cc(-c3ccccc3)[nH]c2=S)cc1,-12.0,37.2,0.5,-0.6,53.3*,-19.4
COc1ccc(OC)c(C2=Nn3c(nnc3-c3ccncc3)SC2)c1,nt,-0.9,nt,-1.6,nt,nt
O=c1[nH]sc2ccccc12,2.4,65.1*,1.1,-4.6,-12.5,3.1
O=C1CSC(=Nc2ccccc2Cl)N1,13.1,6.7,0.8,-8.5,21.3,11.9
C=CCc1ccccc1OCC(=O)N/N=C/c1ccc(OC(C)=O)cc1OC(C)=O,-1.5,-29.0,0.9,-32.5,7.1,-13.4
Cc1ccccc1OCC(=O)NCC(=O)N/N=C/c1cccc([N+](=O)[O-])c1,4.3,nt,1,nt,-4.3,-0.8
SMILES,G6PDH counter,PfGluPho inh,Diaph act CS,HKDC1 inhibitor,Diaphorase inh,Tb hexokinase
Oc1ccc(NCc2cccc(OCc3ccc(F)cc3)c2)cc1,25.3,48.2,0.8,3.4,23.0,-7.6
CCOC(=O)c1sc(=S)n(-c2ccc(Cl)cc2)c1C,1.7,-6.1,0.9,3.9,13.0,-22.5
O=C(O)/C(=C\c1ccc(Cl)c([N+](=O)[O-])c1)c1ccc(S(=O)(=O)N2CCCCC2)s1,8.5,-21.3,0.4,5.6,60.6*,-29.8
COc1ccc(/C=C/C(=O)NC(=S)NNC(=O)c2cccnc2)cc1,-31.6,-5.0,0.2,-21.1,75.4*,-24.2
N#Cc1c(N)nc2c3c(sc(=N)c2c1N)NC(=O)CC3c1ccccc1 (stereo not given),-15.6,34.0,0.7,7.6,26.2,0.8
O=C1CCN2C=Nc3cccc4ccc1c2c34,48.2,47.2,0.2,20.5,76.6*,35.1
Cc1ccc2c(c1)c(N=Nc1cccc(C(=O)O)c1)c(O)n2C,6.6,-4.8,0.4,0.5,58.8*,-12.4
CC(=O)Nc1ccc(N(C(=O)Cn2nnc3ccccc32)C(C(=O)NC2CCCC2)c2ccc(O)c(O)c2)cc1 (stereo not given),37.4,-16.0,0.4,-5.8,55.9*,-4.2
CC(OC(=O)c1ccc2c(=O)n3c(nc2c1)CCC3)C(=O)Nc1ccc(C(N)=O)cc1 (stereo not given),nt,6.3,nt,0.3,nt,nt
CC(=O)NCCCNS(=O)(=O)c1ccc(C)cc1,-0.3,5.1,0.3,-5.8,67.0*,-16.0
O=C(CCC(=O)OCC(=O)c1ccc(Br)cc1)Nc1ccc(Br)c2cccnc12,15.1,3.1,0.9,-1.3,14.0,-9.6
CCN(c1ccccc1)S(=O)(=O)c1cc(NC(=O)CSc2n[nH]c(=O)[nH]c2=O)ccc1Cl,nt,-29.1,nt,-1.3,nt,-5.0
Cc1nn(-c2ccccc2)c(C)c1/C=N/n1c(-c2ccncc2)n[nH]c1=S,0.8,36.8,0.2,-1.9,79.5*,-6.5
Cc1ccc(-n2c(=S)[nH]c3c(oc4ccccc43)c2=O)cc1C,7.9,12.0,0.4,-6.2,62.3*,5.1
Cn1c(SCC(=O)NCc2ccc(F)cc2)nc2c([nH]c3ccccc32)c1=O,2.7,nt,1.1,nt,-7.2,-4.6
Cc1ccc(CC(=O)Nc2ccc(C(=O)N3CCOCC3)cc2)cc1,nt,5.8,nt,-3.9,nt,nt
CC(C)N1CCOC1c1ccccc1 (stereo not given),nt,1.0,nt,-5.2,nt,nt
Cc1noc(NS(=O)(=O)c2ccc(NC(=O)CSc3nnc4c(n3)[nH]c3ccccc34)cc2)c1C,-1.9,-10.0,0.4,3.3,64.9*,16.2
[O-]/[N+](=C/c1ccc(F)cc1)c1ccc(Cl)cc1,6.1,64.7*,0.9,-3.7,13.9,9.5
O=C(O)c1ccc(N=Nc2c(O)[nH]c3ccc(Br)cc23)cc1,nt,26.1,nt,6.9,nt,nt
COc1cc(CN2CCN(C(=O)CC(C)C)CC2)cc(OC)c1O,53.4*,-3.5,0.6,-12.0,38.8,-0.5
Cc1ccc(S(=O)(=O)/N=C2\C(=O)c3ccccc3C([O-])=C2n2cc[n+](CCC(C)C)c2)cc1,52.7*,44.4,0.9,-0.1,11.8,-3.1
O=C(/C=C/c1ccccc1)NC(=S)NNC(=O)c1ccco1,1.5,-34.8,0.5,-24.4,52.3*,-29.2
Cc1ccccc1NS(=O)(=O)c1csc(C(N)=O)c1,nt,-12.8,nt,-4.4,nt,nt
